# pIC50: −log10 of the molar value. Active and inactive are the calls of the source. The calls are words filed in the database; no cut-off is given here.
# Key:
# Human alphaherpesvirus 1 [1] = assay: Antiviral activity against HSV1 infected in african green monkey Vero cells assessed as total inhibitory concentration after 3 days by plaque reduction assay; format: functional
# In short: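 Vero cells seeded in 24-well plates and grown 24 h, then infected with 30 PFU HSV-1 in the presence of a range of sample concentrations. Samples were diluted in DMEM with 2% FBS at pH 7.2, and medium alone served as control. Wells were overlaid with 1% methylcellulose medium and incubated 3 days, then formalin-fixed and crystal violet-stained. Plaques were counted, and the 100%-inhibitory concentration was read from plots.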
# [2] = Cytotoxicity against african green monkey Vero cells after 3 days by MTT assay; format: cell-based; details: chlorocebus sabaeus, read-out: MNCC
# Human alphaherpesvirus 1 [3] = assay: Antiviral activity against HSV1 infected in african green monkey Vero cells assessed as inhibition of virus-induced cytopathic effect after 3 days; details: Human alphaherpesvirus 1, Vero, 72 h
SMILES,Activity (Human alphaherpesvirus 1 [1]),MNTC at 72 h [2] [µM],pIC50 (Human alphaherpesvirus 1 [3])
COc1cc(O)c2c(=O)c(O[C@@H]3O[C@H](CO)[C@@H](O[C@@H]4O[C@H](CO)[C@@H](O)[C@H](O)[C@H]4O)[C@H](O)[C@H]3O)c(-c3ccc(O)c(O)c3)oc2c1 [NERVILIFORDIN C],inactive,160,–
Nc1nc2c(ncn2COCCO)c(=O)[nH]1 [ACYCLOVIR],–,1110,5.37
O=c1cc(-c2ccc(O)cc2)oc2c([C@@H]3O[C@H](CO)[C@@H](O)[C@H](O)[C@H]3O)c(O)c([C@@H]3O[C@H](CO)[C@@H](O)[C@H](O)[C@H]3O)c(O)c12,inactive,170,–
COc1cc(O)c2c(=O)c(O)c(-c3ccc(O)c(OC)c3)oc2c1 [RHAMNAZIN],inactive,40,–
COc1cc(O)c2c(=O)c(O[C@@H]3O[C@H](CO)[C@@H](O)[C@H](O)[C@H]3O)c(-c3ccc(O[C@@H]4O[C@H](CO)[C@@H](O)[C@H](O)[C@H]4O)cc3)oc2c1 [COMPLANATUSIDE],inactive,320,–
COc1cc(O)c2c(=O)c(O)c(-c3ccc(O)cc3)oc2c1 [RHAMNOCITRIN],inactive,80,–
O=c1ccc2cc(O)c(O)cc2o1 [ESCULETIN],0.14 mM,140,–
COc1cc(O)c2c(=O)c(O)c(-c3ccc(O)c(O)c3)oc2c1 [RHAMNETIN],inactive,80,–
COc1cc(O)c2c(=O)c(O[C@@H]3O[C@H](CO)[C@@H](O[C@@H]4OC[C@@H](O)[C@H](O)[C@H]4O)[C@H](O)[C@H]3O)c(-c3ccc(O)cc3)oc2c1 [NERVILIFORDIN A],inactive,170,–
COc1cc(O)c2c(=O)c(O[C@@H]3O[C@H](CO)[C@@H](O[C@@H]4O[C@H](CO)[C@@H](O)[C@H](O)[C@H]4O)[C@H](O)[C@H]3O)c(-c3ccc(O)cc3)oc2c1 [NERVILIFORDIN B],inactive,160,–
COc1cc(O)c2c(=O)c(O[C@@H]3O[C@H](CO)[C@@H](O)[C@H](O)[C@H]3O)c(-c3ccc(O)c(OC)c3)oc2c1,inactive,200,–

# — ChEMBL document CHEMBL1152922, “7-O-methylkaempferol and -quercetin glycosides from the whole plant of Nervilia fordii” (J Nat Prod, 2009)
